According to ChEMBL document CHEMBL3259616, “New Ianthelliformisamine derivatives as antibiotic enhancers against resistant Gram-negative bacteria” (J Med Chem, 2014):
Values after ≈ are worked out from the molar mass of the structure shown. Active and inactive are the calls of the source. The calls are words filed in the database; no cut-off is given here.

Columns and labels:
Klebsiella aerogenes [1] = assay: Antibacterial activity against Enterobacter aerogenes EA289 assessed as inhibition of visible growth after 18 hrs incubation by standard broth dilution method; assay type: functional; settings: EA289, 18 h
How it was run: (§1)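 Broth microdilution per CA-SFM: inoculum 10^5 CFU in 200 μL Mueller–Hinton broth with 2-fold serial dilutions of compound; MIC = lowest concentration with no visible growth after 18 h at 37 °C. Independently repeated at least three times. Strains kept at −80 °C in 15% glycerol and grown routinely in MH broth at 37 °C.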

Staphylococcus aureus = assay: Antibacterial activity against Staphylococcus aureus DSM799 assessed as inhibition of visible growth after 18 hrs incubation by standard broth dilution method; assay type: functional; settings: DSM799, 18 h; how it was run: as §1
Pseudomonas aeruginosa [2] = assay: Antibacterial activity against Pseudomonas aeruginosa PAO1 assessed as inhibition of visible growth after 18 hrs incubation by standard broth dilution method; assay type: functional; settings: PAO1, 18 h; how it was run: as §1
Klebsiella pneumoniae [3] = assay: Antibacterial activity against Klebsiella pneumoniae KPC2 ST258 assessed as inhibition of visible growth after 18 hrs incubation by standard broth dilution method; assay type: functional; settings: KPC2, 18 h; how it was run: as §1
Klebsiella aerogenes [4] = assay: Inhibition of multidrug resistance efflux pump in Enterobacter aerogenes EA289 assessed as dose required to restore 2 ug/ml doxycycline-induced inhibition of visible growth after 18 hrs by standard broth dilution method
How it was run: (§2)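 Broth microdilution in MH broth, inoculum 10^5 CFU in 200 μL, 2-fold serial dilutions of derivative with fixed antibiotic (2 μg/mL). Lowest derivative concentration giving complete inhibition of visible growth after 18 h at 37 °C recorded. Antibiotics dissolved in DMSO. Independently repeated at least three times.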

[5] = system: Pseudomonas aeruginosa PAO1; assay: Inhibition of multidrug resistance efflux pump in Pseudomonas aeruginosa PAO1 assessed as dose required to restore 2 ug/ml doxycycline-induced inhibition of visible growth after 18 hrs by standard broth dilution method; how it was run: as §2
Klebsiella pneumoniae [6] = assay: Inhibition of multidrug resistance efflux pump in Klebsiella pneumoniae KPC2 ST258 assessed as dose required to restore 2 ug/ml doxycycline-induced inhibition of visible growth after 18 hrs by standard broth dilution method
How it was run: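 Broth microdilution in Mueller-Hinton broth, CA-SFM recommendations. Inoculum 10^5 CFU in 200 μL containing 2-fold serial dilutions of derivative plus doxycycline at 2 μg/mL, 37 °C for 18 h. Antibiotics dissolved in DMSO, up to 5% v/v. Repeated independently at least three times.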

[7] = system: Pseudomonas aeruginosa PAO1; assay: Inhibition of multidrug resistance efflux pump in Pseudomonas aeruginosa PAO1 assessed as dose required to restore 2 ug/ml chloramphenicol-induced inhibition of visible growth after 18 hrs by standard broth dilution method; how it was run: as §2
[8] = system: Pseudomonas aeruginosa PAO1; assay: Inhibition of multidrug resistance efflux pump in Pseudomonas aeruginosa PAO1 assessed as dose required to restore 2 ug/ml cefepime-induced inhibition of visible growth after 18 hrs by standard broth dilution method; how it was run: as §2
[9] = Cytotoxicity against CHOK1 cells assessed as decrease in cell viability after 24 hrs by WST-1 assay; assay type: cell-based; settings: Cricetulus griseus, CHO-K1, 24 h
How it was run: (§3)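 CHO-K1 (McCoy's 5A) and human fibroblasts (DMEM), both with 10% bovine calf serum, 2 mM glutamine, penicillin/streptomycin, 37 °C, 5% CO2. Seeded, left overnight, then exposed to various compound concentrations in triplicate for 24 h at 37 °C. Washed three times in PBS, 30 min in PBS with 10% WST-1, A450. Viability as % of medium-only control; IC50 by nonlinear regression.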

[10] = Cytotoxicity against human fibroblasts assessed as decrease in cell viability after 24 hrs by WST-1 assay; assay type: cell-based; settings: Fibroblast; how it was run: as §3
Pseudomonas aeruginosa [11] = assay: Disruption of outermembrane in Pseudomonas aeruginosa PAO1 assessed as ATP efflux at 2 mM by bioluminescence method; assay type: functional
How it was run: (§4)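 After 5 min an aliquot was vortexed, luciferin–luciferase added and luminescence read for 5 s. ATP quantified with an internal standard; maximal release set with 0.02% […].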

Pseudomonas aeruginosa [12] = assay: Disruption of outermembrane in Pseudomonas aeruginosa PAO1 assessed as ATP efflux at 2 to 200 uM by bioluminescence method in presence of 2 to 50 ug/ml doxycycline; assay type: functional, organism-based; how it was run: as §4
Pseudomonas aeruginosa [13] = assay: Disruption of outermembrane in Pseudomonas aeruginosa PAO1 assessed as ATP efflux at 2 to 200 uM by bioluminescence method; assay type: functional, organism-based; how it was run: as §4
Pseudomonas aeruginosa [14] = assay: Disruption of outermembrane in Pseudomonas aeruginosa PAO1 assessed as rate of nitrocefin hydrolysis at 500 uM spectrophotometrically; assay type: functional, organism-based
How it was run: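 PAO1 grown in MH broth at 37 °C to OD600 0.5; then room temperature. Cells centrifuged and washed once in 20 mM potassium phosphate pH 7.2 with 1 mM MgCl2, then exposed to compound. Nitrocefin added to final 50 μg/mL as periplasmic β-lactamase substrate; hydrolysis followed as rising absorbance at 490 nm against untreated control.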

[15] = system: Pseudomonas aeruginosa PAO1; assay: Inhibition of multidrug resistance efflux pump in Pseudomonas aeruginosa PAO1 assessed as depolarization by spectrofluorometry
How it was run: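 PAO1 grown 24 h at 37 °C in MH broth, washed twice in buffered 250 mM sucrose with 5 mM MgSO4. Loaded with 3 μM 3,3-diethylthiodicarbocyanine iodide for 1 h at 37 °C, then derivative added at various concentrations. Fluorescence read at 0–21 min intervals. Maximum taken as 3 μM dye alone in buffer.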

| SMILES | MIC (Klebsiella aerogenes [1]) | MIC (Staphylococcus aureus) | MIC (Pseudomonas aeruginosa [2]) | MIC (Klebsiella pneumoniae [3]) | Activity (Klebsiella aerogenes [4]) | Activity [5] | inhibition [5] | Activity (Klebsiella pneumoniae [6]) | Activity [7] | Activity [8] | IC50 [9] | IC50 [10] | Activity (Pseudomonas aeruginosa [11]) | inhibition (Pseudomonas aeruginosa [12]) | inhibition (Pseudomonas aeruginosa [13]) | inhibition (Pseudomonas aeruginosa [14]) | inhibition [15] |
| --- | --- | --- | --- | --- | --- | --- | --- | --- | --- | --- | --- | --- | --- | --- | --- | --- | --- |
| COc1c(Br)cc(/C=C/C(=O)NCCCNCCCNCCCNC(=O)/C=C/c2cc(Br)c(OC)c(Br)c2)cc1Br | 100 µM (≈ 82.4 µg/mL) | 12.5 µM (≈ 10.3 µg/mL) | 25 µM (≈ 20.6 µg/mL) | 12.5 µM (≈ 10.3 µg/mL) | 12.5 µM | 3.12 µM | Dose-dependent effect | 12.5 µM | 12.5 µM | 1.6 µM | 663 µM | 237 µM | – | – | – | – | – |
| COc1c(Br)cc(/C=C/C(=O)NCCCN2CCOCC2)cc1Br | > 200 µM | > 200 µM | > 200 µM | > 200 µM | > 100 µM | > 100 µM | Dose-dependent effect | >100 µM | – | – | – | – | – | – | – | – | – |
| COc1c(Br)cc(/C=C/C(=O)NCCCNCCCCNCCCN)cc1Br [IANTHELLIFORMISAMINE A] | > 200 µM | 200 µM (≈ 104 µg/mL) | 200 µM (≈ 104 µg/mL) | > 200 µM | > 100 µM | 12.5 µM | Dose-dependent effect | >100 µM | – | – | – | – | – | – | – | – | – |
| COc1c(Br)cc(/C=C/C(=O)NCCCN(CCCN)CCCN)cc1Br | > 200 µM | 50 µM (≈ 25.3 µg/mL) | 100 µM (≈ 50.6 µg/mL) | > 200 µM | 6.25 µM | 3.12 µM | Dose-dependent effect | 3.12 µM | 100 µM | 0.4 µM | 846 µM | 345 µM | <16% | inactive | inactive | inactive | Dose-dependent effect |
| O=C(N[C@H](CO)[C@H](O)c1ccc([N+](=O)[O-])cc1)C(Cl)Cl [CHLORAMPHENICOL] | > 200 µM | – | > 200 µM | – | – | – | – | – | – | – | – | – | – | – | – | – | – |
| COc1c(Br)cc(/C=C/C(=O)NCCCN2CCCC2)cc1Br | > 200 µM | > 200 µM | > 200 µM | > 200 µM | > 100 µM | 25 µM | Dose-dependent effect | >100 µM | – | – | – | – | – | – | – | – | – |
| COc1c(Br)cc(/C=C/C(=O)NCCCCNCCCN)cc1Br.Cl.Cl | > 200 µM | 200 µM | 200 µM | > 200 µM | 6.25 µM | 3.12 µM | Dose-dependent effect | 3.12 µM | 100 µM | 3.12 µM | 108 µM | 33 µM | – | – | – | – | – |
| COc1c(Br)cc(/C=C/C(=O)NCCCOCCCCOCCCN)cc1Br | > 200 µM | > 200 µM | > 200 µM | > 200 µM | > 100 µM | > 100 µM | Dose-dependent effect | >100 µM | – | – | – | – | – | – | – | – | – |
| COc1c(Br)cc(/C=C/C(=O)NCCCN(C)CCCN)cc1Br | > 200 µM | > 200 µM | 200 µM (≈ 92.6 µg/mL) | > 200 µM | – | – | – | – | – | – | 174 µM | 24 µM | – | – | – | – | – |
| COc1c(Br)cc(/C=C/C(=O)NCCCN2CCN(CCCN)CC2)cc1Br | > 200 µM | 6.25 µM (≈ 3.24 µg/mL) | > 200 µM | > 200 µM | > 100 µM | – | – | >100 µM | – | – | – | – | – | – | – | – | – |
| COc1c(Br)cc(/C=C/C(=O)NCCCNCCCCN)cc1Br.Cl.Cl | 100 µM | > 200 µM | > 200 µM | > 200 µM | 25 µM | 12.5 µM | Dose-dependent effect | 3.12 µM | 200 µM | 0.8 µM | 1660 µM | 129 µM | – | – | – | – | – |
| COc1c(Br)cc(/C=C/C(=O)NCCN)cc1Br | > 200 µM | > 200 µM | > 200 µM | > 200 µM | > 100 µM | > 100 µM | Dose-dependent effect | 50 µM | – | – | – | – | – | – | – | – | – |
| COc1c(Br)cc(/C=C/C(=O)NCCNCCNCCNCCN)cc1Br | 200 µM (≈ 101 µg/mL) | 50 µM (≈ 25.4 µg/mL) | 100 µM (≈ 50.7 µg/mL) | > 200 µM | 12.5 µM | 6.25 µM | Dose-dependent effect | 3.12 µM | 100 µM | 6.25 µM | 573 µM | 237 µM | – | – | – | – | – |
| CO/N=C(\C(=O)N[C@@H]1C(=O)N2C(C(=O)[O-])=C(C[N+]3(C)CCCC3)CS[C@H]12)c1csc(N)n1 [CEFEPIME] | 52 µM (≈ 25 µg/mL) | – | 26 µM (≈ 12.5 µg/mL) | – | – | – | – | – | – | – | – | – | – | – | – | – | – |
| COc1c(Br)cc(/C=C/C(=O)NCCNCCNCCN)cc1Br | > 200 µM | > 200 µM | > 200 µM | > 200 µM | > 100 µM | > 100 µM | Dose-dependent effect | >100 µM | – | – | – | – | – | – | – | – | – |
| COc1c(Br)cc(/C=C/C(=O)NCCCCN)cc1Br | > 200 µM | > 200 µM | > 200 µM | > 200 µM | > 100 µM | > 100 µM | Dose-dependent effect | >100 µM | – | – | – | – | – | – | – | – | – |
| C[C@H]1c2cccc(O)c2C(=O)C2=C(O)[C@]3(O)C(=O)C(C(N)=O)=C(O)[C@@H](N(C)C)[C@@H]3[C@@H](O)[C@@H]21 [DOXYCYCLINE] | 56 µM (≈ 24.9 µg/mL) | < 3 µM | 112 µM (≈ 49.8 µg/mL) | – | – | – | – | – | – | – | – | – | – | – | – | – | – |
| COc1c(Br)cc(/C=C/C(=O)NCCCCCN)cc1Br | > 200 µM | > 200 µM | > 200 µM | > 200 µM | > 100 µM | > 100 µM | Dose-dependent effect | 6.25 µM | – | – | – | – | – | – | – | – | – |
| COc1c(Br)cc(/C=C/C(=O)NCCCN)cc1Br | > 200 µM | > 200 µM | 100 µM (≈ 39.2 µg/mL) | > 200 µM | > 100 µM | 100 µM | Dose-dependent effect | 100 µM | – | – | – | – | – | – | – | – | – |
